Assay results: ChEMBL document CHEMBL4118052, “Involvement of the Glucocorticoid Receptor in Pro-inflammatory Transcription Factor Inhibition by Daucane Esters from Laserpitium zernyi” (J Nat Prod, 2017)

Experiments:
A549 [1] = assay: Inhibition of TNFalpha-induced NFkB activity in GR knockout human A549 cells harboring NFkB-Luc assessed as NFkB activity at 1 uM preincubated for 1 hr followed by TNFalpha stimulation measured after 5 hrs by luciferase reporter gene assay (reference value: 100%); type: functional; set-up: scale not given: the % may be the effect or the level left
Procedure, shortened: (§1)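 GR-knockout A549 cells carrying stably integrated NF-κB-Luc. Pretreatment 1 h with compound (30 μM) or dexamethasone (1 μM), then TNF (200 IU/mL) for 5 h. Luciferase luminescence as % of TNF-induced solvent control.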

[2] = molecular target: T1, Glucocorticoid receptor (Homo sapiens) (UniProt P04150); assay: Modulation of glucocorticoid receptor in human A549 cells harboring NFkB-Luc assessed as reduction in TNFalpha-induced NFkB activity preincubated for 1 hr followed by TNFalpha stimulation measured after 5 hrs by luciferase reporter gene assay; type: cell-based
T1 sequence (whole entry): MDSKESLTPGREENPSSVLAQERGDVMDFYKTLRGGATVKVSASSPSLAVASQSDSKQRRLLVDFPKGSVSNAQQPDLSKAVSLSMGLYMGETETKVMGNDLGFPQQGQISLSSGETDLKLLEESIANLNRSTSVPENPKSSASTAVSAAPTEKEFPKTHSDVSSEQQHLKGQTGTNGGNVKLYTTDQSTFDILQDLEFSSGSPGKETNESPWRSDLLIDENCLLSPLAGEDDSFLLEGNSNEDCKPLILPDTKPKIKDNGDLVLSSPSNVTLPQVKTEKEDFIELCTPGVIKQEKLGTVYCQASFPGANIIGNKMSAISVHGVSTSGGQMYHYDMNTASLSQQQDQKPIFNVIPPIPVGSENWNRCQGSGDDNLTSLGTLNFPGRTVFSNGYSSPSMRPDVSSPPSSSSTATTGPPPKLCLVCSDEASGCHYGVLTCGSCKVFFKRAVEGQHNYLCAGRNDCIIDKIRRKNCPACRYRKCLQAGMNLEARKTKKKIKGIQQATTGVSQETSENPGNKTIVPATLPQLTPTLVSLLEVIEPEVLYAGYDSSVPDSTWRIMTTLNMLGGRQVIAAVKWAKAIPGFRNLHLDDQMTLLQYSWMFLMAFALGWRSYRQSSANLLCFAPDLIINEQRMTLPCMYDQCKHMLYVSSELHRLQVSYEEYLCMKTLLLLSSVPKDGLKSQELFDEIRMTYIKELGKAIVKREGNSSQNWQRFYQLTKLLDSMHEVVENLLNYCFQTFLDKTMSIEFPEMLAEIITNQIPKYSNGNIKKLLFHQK
Procedure, shortened: (§2)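 A549 cells with stably integrated NF-κB-Luc (9000/well, 24 h) given compound at 10, 30 or 60 μM, dexamethasone 1 μM or solvent for 1 h. TNF (200 IU/mL) induction for 5 h, then luciferase read. Values as % of TNF-induced solvent control; four independent replicates; one-way ANOVA.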

[3] = molecular target: T1, Glucocorticoid receptor (Homo sapiens); assay: Modulation of glucocorticoid receptor in human A549 cells harboring AP-1-Luc assessed as reduction in PMA-induced AP-1 activity preincubated for 1 hr followed by PMA stimulation measured after 5 hrs by luciferase reporter gene assay; type: cell-based
Procedure, shortened: (§3)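 AP-1-Luc A549 cells (9000/well, 24 h) pretreated 1 h with compound (10–60 μM), dexamethasone 1 μM or solvent, then PMA-induced for 5 h. Luciferase activity as % of PMA-induced solvent group. One-way ANOVA with Tukey test.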

[4] = molecular target: T1, Glucocorticoid receptor (Homo sapiens); assay: Modulation of glucocorticoid receptor in human A549 cells harboring AP-1-Luc assessed as reduction in PMA-induced AP-1 activity by measuring AP-1 activity at 60 uM preincubated for 1 hr followed by PMA stimulation measured after 5 hrs by luciferase reporter gene assay (reference value: 100%); type: cell-based; set-up: scale not given: the % may be the effect or the level left; procedure, shortened: as §3
A549 [5] = assay: Cytotoxicity against PMA stimulated human A549 cells harboring AP-1-Luc assessed as reduction in cell viability preincubated for 1 hr followed by PMA stimulation measured after 5 hrs by Cell-Titer Glo assay; type: cell-based; conditions: a549, 5 h
Procedure, shortened: (§4)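 AP-1-Luc A549 cells (9000/well) incubated 24 h, then compound (10, 30, 60 μM) or solvent added. PMA induction 1 h later, 5 h further incubation. Viability by Cell Titer Glo ATP luminescence. Solvent group treated with PMA set as 100%.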

A549 [6] = assay: Cytotoxicity against TNFalpha stimulated human A549 cells harboring NFkB-Luc assessed as reduction in cell viability preincubated for 1 hr followed by TNFalpha stimulation measured after 5 hrs by Cell-Titer Glo assay; type: cell-based; conditions: a549, 5 h
Procedure, shortened: (§5)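 A549 cells with stably integrated NF-κB-Luc seeded at 9000/well for 24 h, then exposed to compound (10, 30, 60 μM) or solvent. TNF given 1 h later, 5 h incubation. Cell Titer Glo ATP readout, with TNF-treated solvent group as 100%.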

[7] = Cytotoxicity against PMA stimulated human A549 cells harboring AP-1-Luc assessed as cell viability at 30 uM preincubated for 1 hr followed by PMA stimulation measured after 5 hrs by Cell-Titer Glo assay (reference value: 100%); type: cell-based; conditions: read-out: Activity; procedure, shortened: as §4
[8] = Cytotoxicity against TNFalpha stimulated human A549 cells harboring NFkB-Luc assessed as cell viability at 30 uM preincubated for 1 hr followed by TNFalpha stimulation measured after 5 hrs by Cell-Titer Glo assay (reference value: 100%); type: cell-based; conditions: read-out: Activity; procedure, shortened: as §5
[9] = Cytotoxicity against GR knockout human A549 cells harboring Neo-Luc assessed as cell viability at 30 uM by Cell-Titer Glo assay (reference value: 100%); type: cell-based; conditions: read-out: Activity
Procedure, shortened: (§6)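 NeoLuc A549 cells (9000/well) incubated 24 h, then test compound or solvent added; viability by Cell Titer Glo ATP luminescence, run by the same protocol as the reporter assays. Solvent-treated control taken as 100%.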

A549 [10] = assay: Cytotoxicity against PMA stimulated human A549 cells harboring AP-1-Luc assessed as reduction in cell viability at 60 uM preincubated for 1 hr followed by PMA stimulation measured after 5 hrs by Cell-Titer Glo assay relative to control; type: cell-based; conditions: a549, 5 h; procedure, shortened: as §4
A549 [11] = assay: Cytotoxicity against TNFalpha stimulated human A549 cells harboring NFkB-Luc assessed as reduction in cell viability at 60 uM preincubated for 1 hr followed by TNFalpha stimulation measured after 5 hrs by Cell-Titer Glo assay relative to control; type: cell-based; conditions: a549, 5 h; procedure, shortened: as §5
A549 [12] = assay: Cytotoxicity against GR knockout human A549 cells harboring Neo-Luc assessed as reduction in cell viability at 60 uM by Cell-Titer Glo assay relative to control; type: cell-based; conditions: a549, 60 µM; procedure, shortened: as §6
[13] = molecular target: T1, Glucocorticoid receptor (Homo sapiens); assay: Modulation of glucocorticoid receptor in human A549 cells assessed as 0.1 uM dexamethasone-induced GRE-driven promoter activity at 30 uM by luciferase reporter gene assay (reference value: 100%); type: cell-based
Procedure, shortened: (§7)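 A549 cells with a stably integrated GRE-dependent promoter-luciferase construct. Compound at 10 or 30 μM given together with dexamethasone at 0.1 or 0.01 μM. Luciferase expressed as % of Dex-induced expression with solvent alone. Mean ± SD of ≥3 independent replicates.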

[14] = molecular target: T1, Glucocorticoid receptor (Homo sapiens); assay: Modulation of glucocorticoid receptor in human A549 cells assessed as 0.1 uM dexamethasone-induced GRE-driven promoter activity at 10 uM by luciferase reporter gene assay (reference value: 100%); type: cell-based; procedure, shortened: as §7
[15] = molecular target: T1, Glucocorticoid receptor (Homo sapiens); assay: Modulation of glucocorticoid receptor in human A549 cells assessed as 0.01 uM dexamethasone-induced GRE-driven promoter activity at 30 uM by luciferase reporter gene assay (reference value: 100%); type: cell-based; procedure, shortened: as §7
[16] = molecular target: T1, Glucocorticoid receptor (Homo sapiens); assay: Modulation of glucocorticoid receptor in human A549 cells assessed as 0.01 uM dexamethasone-induced GRE-driven promoter activity at 10 uM by luciferase reporter gene assay (reference value: 100%); type: cell-based; procedure, shortened: as §7
[17] = molecular target: T1, Glucocorticoid receptor (Homo sapiens); assay: Modulation of glucocorticoid receptor in human A549 cells assessed as TNFalpha-induced CCL2 production at 30 uM preincubated for 1 hr followed by TNFalpha stimulation measured after 5 hrs by ELISA (reference value: 100%); type: cell-based
Procedure, shortened: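 Basal (non-reporter) A549 cells treated with compound at 30 μM, then TNF (200 IU/mL). CCL2 protein in medium measured by ELISA, as % of TNF-treated solvent control. Mean ± SD of three independent replicates; Student's t test.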

A549 [18] = assay: Inhibition of TNFalpha-induced NFkB activity in GR knockout human A549 cells harboring NFkB-Luc assessed as NFkB activity at 30 uM preincubated for 1 hr followed by TNFalpha stimulation measured after 5 hrs by luciferase reporter gene assay (reference value: 100%); type: functional; set-up: scale not given: the % may be the effect or the level left; procedure, shortened: as §1
[19] = molecular target: T1, Glucocorticoid receptor (Homo sapiens); assay: Modulation of glucocorticoid receptor in human A549 cells harboring NFkB-Luc assessed as reduction in TNFalpha-induced NFkB activity by measuring NFkB activity at 60 uM preincubated for 1 hr followed by TNFalpha stimulation measured after 5 hrs by luciferase reporter gene assay (reference value: 100%); type: cell-based; set-up: scale not given: the % may be the effect or the level left; procedure, shortened: as §2
[20] = Cytotoxicity against PMA stimulated human A549 cells harboring AP-1-Luc assessed as cell viability at 60 uM preincubated for 1 hr followed by PMA stimulation measured after 5 hrs by Cell-Titer Glo assay (reference value: 100%); type: cell-based; conditions: read-out: Activity; procedure, shortened: as §4
[21] = Cytotoxicity against TNFalpha stimulated human A549 cells harboring NFkB-Luc assessed as cell viability at 60 uM preincubated for 1 hr followed by TNFalpha stimulation measured after 5 hrs by Cell-Titer Glo assay (reference value: 100%); type: cell-based; conditions: read-out: Activity; procedure, shortened: as §5
[22] = Cytotoxicity against GR knockout human A549 cells harboring Neo-Luc assessed as cell viability at 60 uM by Cell-Titer Glo assay (reference value: 100%); type: cell-based; conditions: read-out: Activity; procedure, shortened: as §6

SMILES	Activity [2]	Activity [3]	Activity [4] [%]	Activity (A549 [5])	Activity (A549 [6])	viability at 5 h, 30 µM [7] [%]	viability at 5 h, 30 µM [8] [%]	viability at 30 µM [9] [%]	Activity (A549 [10])	Activity (A549 [11])	Activity (A549 [12])	Activity [13] [%]	Activity [14] [%]	Activity [15] [%]	Activity [16] [%]	Activity [17] [%]	Activity (A549 [18]) [%]	also measured
C[C@@H]1C[C@H]2[C@@H]3CCC4=CC(=O)C=C[C@]4(C)[C@@]3(F)[C@@H](O)C[C@]2(C)[C@@]1(O)C(=O)CO [DEXAMETHASONE]	–	–	–	–	–	–	–	–	–	–	–	–	–	–	–	–	–	Activity (A549 [1]): 97.2%
C/C=C(/C)C(=O)O[C@@H]1C=C(C)CC[C@]2(O)[C@@H](C(C)C)CC(=O)[C@]12C	Dose-dependent effect	Dose-dependent effect	41.4	Dose-dependent effect	Dose-dependent effect	> 97	> 97	> 97	<= 10%	<= 10%	<= 10%	74.5	> 90	80.4	> 90	70.1	–	–
C/C=C(/C)C(=O)O[C@H]1C[C@@](C)(O)C(=O)[C@@H](OC(=O)/C(C)=C\C)[C@@]2(C)CC[C@@](O)(C(C)C)[C@H]12	Dose-dependent effect	Dose-dependent effect	–	Dose-dependent effect	Dose-dependent effect	–	–	–	–	–	–	> 90	> 90	83.5	> 90	–	–	–
C/C=C(/C)C(=O)O[C@@H]1C[C@@](O)(C(C)C)[C@@H]2CC=C(C)C(=O)[C@@H](O)[C@]21C	Dose-dependent effect	Dose-dependent effect	–	Dose-dependent effect	Dose-dependent effect	–	–	–	–	–	–	71.6	> 90	52.8	> 90	–	–	–
C/C=C(/C)C(=O)O[C@@H]1C[C@@](O)(C(C)C)[C@@H]2CCC(C)=C[C@@H](O)[C@]21C	Dose-dependent effect	Dose-dependent effect	–	Dose-dependent effect	Dose-dependent effect	> 97	> 97	> 97	<= 10%	<= 10%	<= 10%	80.9	> 90	77	> 90	–	91.8	–
C/C=C(/C)C(=O)O[C@@H]1C[C@@](O)(C(C)C)[C@@H]2CCC(C)=C[C@@H](OC(C)=O)[C@]21C	Dose-dependent effect	Dose-dependent effect	41	Dose-dependent effect	Dose-dependent effect	> 95	> 95	> 95	–	–	–	67.1	78	48.9	70.1	72.1	83.6	Activity [19]: 52%; viability at 5 h, 60 µM [20]: 93.4%; viability at 5 h, 60 µM [21]: 97.3%; viability at 60 µM [22]: 90%
